In the library only some 3.5% were active in any assay of this set; here they are far more common.
MrgX1 allo act = positive allosteric modulators of MrgX1, primary screen, HEK293 cells, Fluo-4 calcium flux | Mas-related G-protein coupled receptor member X1 (Homo sapiens), Q96LB2 | FDSS; active compounds read high | B-score at 10 µM | 0.63% of 310,000 active | AID 588675, 2011;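 active means plate-corrected calcium response at least 3 library SD above typical, normal starting fluorescence, not activating the receptor alone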;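 further: compound read alongside a low EC10 to EC30 dose of BAM8-22 agonist; peak minus trough fluorescence over baseline measured at the second addition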
Target sequence (Q96LB2 whole entry, looked up): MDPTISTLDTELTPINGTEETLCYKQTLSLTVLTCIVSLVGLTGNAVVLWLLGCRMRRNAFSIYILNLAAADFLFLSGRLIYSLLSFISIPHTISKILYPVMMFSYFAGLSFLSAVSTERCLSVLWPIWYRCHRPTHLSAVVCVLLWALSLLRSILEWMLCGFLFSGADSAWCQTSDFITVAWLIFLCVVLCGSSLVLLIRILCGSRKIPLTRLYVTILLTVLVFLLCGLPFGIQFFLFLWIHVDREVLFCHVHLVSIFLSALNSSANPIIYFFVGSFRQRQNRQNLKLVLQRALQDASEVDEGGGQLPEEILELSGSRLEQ
RGS4 pot = RGS4 potentiators or activators, primary screen, cell-based, HEK293 M3R inducible RGS4, calcium flux; B-score at 10 µM; carbachol calcium flux Fluo4; active compounds read low; 0.92% of 310,000 active;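 active means B-score of the integrated calcium signal more than 4 SD below the library mean, with starting fluorescence not abnormally high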;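 further: negative B-score means reduced calcium response which marks RGS4 activation or potentiation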
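Material: Inducible-RGS4 HEK293 cells carrying M3 receptor; also added: carbachol at ECmax as muscarinic agonist stimulus; incubation: compound preincubation 20 min at room temperature before agonist; signal: Fluo4-AM (2 µM) calcium-flux fluorescence, kinetic read; measure: integrated calcium ratio converted to B score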
MrgX1 agonist = agonists of human MrgX1 receptor, primary screen, HEK293 cells, Fluo-4 calcium flux; Mas-related G-protein coupled receptor member X1 (Homo sapiens), Q96LB2; Fluo-4 calcium fluorescence, agonist mode; active compounds read high; B-score at 10 µM; 0.44% of 310,000 active; AID 588627, 2011;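 active means calcium response B-score plate-corrected fluorescence ratio at least 3 library SD, with starting fluorescence B-score inside 5 SD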
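times = overnight plating, then 30 min 37 °C plus 30 min room-temperature dye loading | assay system = stable human MrgX1 HEK293 cell line | input = fifteen thousand cells per well | signal = kinetic calcium dye fluorescence, Fluo-4 NW | dosing = compound delivered in addition one of three | read-out = B-scored fluorescence response ratio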
MrgX1 antagonist = antagonists of human MrgX1 receptor, primary screen, HEK293 cells, Fluo-4 calcium flux | B-score at 10 µM | Mas-related G-protein coupled receptor member X1 (Homo sapiens), Q96LB2 | BAM8-22 antagonism; active compounds read low | AID 588676, 2011 | 1.3% of 310,000 active;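 active means calcium-response B-score plate-corrected more than 3 library SD below zero, starting fluorescence within 5 deviations, no agonist response on first addition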;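 further: peak minus trough fluorescence over baseline after final BAM8-22 challenge near maximal dose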
RGS4 block = RGS4 inhibitors, primary screen, cell-based, HEK293 M3R inducible RGS4, calcium flux | 0.45% of 310,000 active | Fluo-4 calcium flux; active compounds read high; triggered by carbachol at its EC20 | B-score at 10 µM | AID 463165, 2010;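 active means B-score, a plate-corrected calcium signal, over three deviations above library mean, with baseline fluorescence within five deviations of library mean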;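 further: RGS4 expression induced by doxycycline in cells with stable M3 receptor; B-score is computed from the integrated fluorescence ratio over baseline after carbachol; higher B-score means a larger calcium signal and so more RGS4 inhibition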
Target sequence (P49798 whole entry, looked up): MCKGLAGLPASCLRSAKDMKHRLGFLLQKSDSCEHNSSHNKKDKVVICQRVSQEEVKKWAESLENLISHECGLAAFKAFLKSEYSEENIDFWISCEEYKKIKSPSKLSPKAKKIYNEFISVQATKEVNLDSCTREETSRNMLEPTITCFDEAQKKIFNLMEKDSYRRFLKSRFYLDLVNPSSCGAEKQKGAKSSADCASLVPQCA
Starred values were filed as active, the others as inactive; i = inactive; . = not tested or not shown.

SMILES	MrgX1 allo act	RGS4 pot	MrgX1 agonist	MrgX1 antagonist	RGS4 block
CC(C)(C)NC(=O)CN(C(=O)CCC(=O)Nc1nccs1)c1ccc(F)cc1	i	i	i	i	i
O=C(O)C(F)=C(c1ccccc1)c1ccccc1	i	i	i	i	i
O=C(Cn1cnc([N+](=O)[O-])c1)c1ccc(F)cc1	11*	i	i	i	i
C[C@H](NC(=O)C1(c2ccccc2)CCN(C(=O)[C@H]2CSCN2C(=O)OC(C)(C)C)CC1)C(=O)O	i	i	i	i	i
c1cnc(N2CCN(c3nc4ccccc4n4cnnc34)CC2)nc1	i	i	i	i	i
COc1cc(-c2nc3ccccn3c2NCc2ccccc2)ccc1SC1CCCCC1	i	i	i	i	i
O=C(O)CN1C(=O)/C(=C/c2ccccc2Br)Oc2ccccc21	i	i	i	i	i
CCN(CC)C1CCN(C(=O)c2cc(COc3ccccc3SC)on2)C1 (configuration not stated)	i	i	i	i	i
CCOC(=O)c1ccc(NC(=O)COc2ccc(CNC3CCCCC3)cc2OC)cc1	i	-7.5*	i	i	i
Cc1cccc(N(CC(=O)NCC2CCCO2)C(=O)CCC(=O)Nc2nccs2)c1 (configuration not stated)	i	i	i	i	i
COc1cc(NC(=O)CCCC(=O)OCC(F)(F)C(F)F)nc(OC)n1	i	i	i	i	i
O=S(=O)(/C=C/c1ccccc1)Nc1cccc(S(=O)(=O)NC2=NCCC2)c1	i	i	i	i	i
COc1ccc2[nH]c(=O)c(CN(Cc3ccc(C)cc3)Cc3nnnn3CC3CCCO3)cc2c1 (configuration not stated)	i	i	i	i	i
CCOC(=O)C1=C(C)N(CCCC(=O)O)C(=O)NC1c1ccc(Br)cc1 (configuration not stated)	i	i	i	i	i
CC(C)=CCC12Oc3cc(O)ccc3C1(O)Oc1cc3c(c(O)c1C2=O)C=CC(C)(C)O3 (configuration not stated)	i	-7.3*	i	i	i
CC(C)CC(=O)NC(=S)Nc1ccc(NC(=O)c2cccs2)cc1	i	i	i	i	i
Cc1[nH]n(-c2ccccc2)c(=O)c1C(c1ccc(O)c([N+](=O)[O-])c1)c1c(C)[nH]n(-c2ccccc2)c1=O	i	i	i	i	5.1*
CC(C)C(O)(C#CCN1CCCCC1)c1ccccc1 (configuration not stated)	i	-7.2*	i	i	i
Cc1ccc(-c2nnn(CC(=O)N3CCN(c4ccccc4)CC3)n2)o1	i	-7.6*	i	i	i
COc1cc(/C=N/NC(=O)Cc2ccc(Br)cc2)cc(OC)c1O	7.5*	i	i	i	i
O=C(NC(=S)Nc1ccccc1N1CCCC1)c1cccs1	i	i	i	i	i
COc1cc(C)c(NC(=O)C(=S)NCCc2ccccc2)cc1C	i	i	i	i	i
COc1ccc(N(C(C)C(=O)N2CCC(Cc3ccccc3)CC2)S(C)(=O)=O)cc1 (configuration not stated)	i	i	i	i	i
COC(=O)CC1=C(C(=O)OC)C(c2ccncc2)C(C#N)=C(N)O1 (configuration not stated)	i	i	i	i	i
COc1ccc(C)cc1-n1nnnc1SCC(=O)Nc1cc(C)on1	i	i	i	i	i
SMILES	MrgX1 allo act	RGS4 pot	MrgX1 agonist	MrgX1 antagonist	RGS4 block
CCOC(=O)c1cnc2sc3c(n2c1=O)CCCC3	i	.	i	-5.2*	.
CCOC(=O)C1(Cc2cccc(Cl)c2)CCCN(C(=O)c2cccc(C)n2)C1 (configuration not stated)	i	i	i	i	i
CN1C2CCC1/C(=C\c1ccccc1)C(=O)/C2=C\c1ccccc1	12*	i	i	i	i
Cc1nn(-c2ccc(Cl)nn2)c(=O)c2ccccc12	14*	i	i	i	i
Nc1ccc(N=Nc2ccccc2)c2cccnc12	i	i	i	i	5*
CCCN(CCC)S(=O)(=O)c1ccc(C(=O)OCCN2C(=O)c3cccc4c(N5CCOCC5)ccc(c34)C2=O)cc1	i	-8.7*	i	i	i
Cn1cccc1CC(=O)N/N=C/c1ccc(C(C)(C)C)cc1	i	i	i	i	i
COc1ccc(NC(=O)COC(=O)c2ccc(OCc3ccccc3Cl)c(OC)c2)c(OC)c1	i	i	i	-6*	i
Cc1ccc(S(=O)(=O)Nc2cccc(C(=O)NCC(c3ccccc3)N(C)C)c2)cc1F (configuration not stated)	i	-7.5*	i	i	i
CCCc1cc(-c2n[nH]c(=S)n2CC)cs1	i	i	i	i	i
COc1cc(/C=C2/C(=N)N3C=CSC3=NC2=O)ccc1OCCOc1ccc(NC(C)=O)cc1	14*	i	i	i	i
CCOc1ccccc1N(C)S(=O)(=O)c1ccc2c(c1)N(C(C)=O)CCO2	i	i	i	i	i
O=c1c(Cl)c2oc3ccccc3nc-2c2ccccc12	i	i	i	-5.7*	i
CN1C(=O)/C(=C/c2ccccc2OCc2cccc(F)c2)N(C)C1=S	i	-9.9*	i	i	i
Cc1cc(OC(=O)c2ccccc2[N+](=O)[O-])c([N+](=O)[O-])c(=O)[nH]1	i	i	i	i	i
Cc1ccc(-c2nc3ccccc3[nH]2)cc1NC(=S)NC(=O)c1ccccc1Br	i	-7.1*	i	i	i
COc1ccc(-n2c(NC(=O)c3ccco3)c(C#N)c3nc4ccccc4nc32)cc1	7.1*	i	i	i	i
COc1cc(/C=N/OCC(=O)Nc2ccc(OC(F)F)cc2)ccc1OCc1ccccc1	i	-7*	i	i	i
Nc1c2c(nc3ccc(Br)cc13)N(C1CCCCC1)CC2	14*	i	i	i	i
Cc1nc(NC(=O)/C=C/c2ccccc2)n[nH]1	i	i	i	i	i
CCc1nnc(NC(=O)c2cc(-c3ccccn3)nc3ccc(Br)cc23)s1	i	i	i	i	i
CCc1ccccc1NC(=O)c1ccc(S(=O)(=O)N2CCCC2)cc1	i	i	i	i	i
O=C(Nc1cccc(NC(=O)c2ccc(-c3ccc(Br)cc3)o2)c1)c1ccccc1	i	i	i	-4.6*	i
Cc1cc(C)c2cc3c(N)c(C(=O)N4CCc5ccccc5C4)sc3nc2c1	i	-8*	i	-8.5*	i

Screening data as filed in PubChem.
